The values that follow come from ChEMBL document CHEMBL1124344, “5-Piperazinylalkyl-2(3H)-oxazolones with neuroleptic activity” (J Med Chem, 1989).

In test [1] the test system is Rattus norvegicus. Put plainly: Activity to evoke catalepsy in rats, by administering perorally. Type of test: functional. Particulars: po. Summed up: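 Rats fasted overnight and given oral doses in arabic gum suspension (10 mL/kg), 1 h before screening or 1 and 5 h before profile testing. Forelegs placed on a horizontal bar 7 cm high, three times at 5-min intervals. Immobility of at least 15 s counts as catalepsy. ED50 is the dose giving catalepsy in 50% of rats, by probit analysis. Parenthetical entries give the maximal dose and percent activity.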

Test [2] deals with Rattus norvegicus. Put plainly: Antagonistic activity against apomorphine-induced stereotypy in rats, by administering perorally. Type of test: functional. Particulars: po. Summed up: (§1)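 Male rats fasted overnight and given oral doses in arabic gum suspension (10 mL/kg) 1 h, or 1 and 5 h, before challenge. Apomorphine 3 mg/kg iv, with stereotypy observed 20 min later. ED50 is the dose inhibiting stereotypy in 50% of rats, per Janssen's method. Parenthetical entries give the maximal dose and percent activity.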

The subject of test [3] is Mus musculus. The experiment in a line: Inhibitory activity against tremorine-induced tremors, after 5 hour of peroral administration in mouse at a dose of 60 mg/kg. Type of test: functional. To be noted: route oral. The gist of the method: (§2)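 Male mice fasted overnight, dosed orally with arabic gum suspension (10 mL/kg) 1 or 5 h before test, vehicle controls included. Tremorine 20 mg/kg ip given 1 h after compounds; central (tremor) and peripheral (salivation) parasympathetic signs recorded. ED50 = dose protecting 50% of animals, by probit analysis.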

For test [4], the system named is Mus musculus. The experiment in a line: Inhibitory activity against tremorine-induced tremors, after 1 hour of peroral administration in mouse at a dose of 60 mg/kg. Type of test: functional. Particulars: route oral. Summed up:
as §2

In test [5] the test system is Mus musculus. Put plainly: Contractile activity in skeletal muscles, after 5 hour of peroral administration in mouse. Type of test: functional. Particulars: Muscle tissue, po. The gist of the method: (§3)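 Male mice were placed for 1 h on a 60° inclined wire screen just after dosing and 4 h later. In a second test, trained mice hung by the forepaws from a horizontal 1.8 mm wire 15 cm up; normal mice touch it with a hind paw within 2 s and stay ≥1 min. ED50 is the dose making 50% fall. Dosing was oral in gum arabic suspension at 10 mL/kg after an overnight fast.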

Test [6] has as its system Rattus norvegicus. Put plainly: Inhibitory activity against norepinephrine-induced lethality, after 1 hour of peroral administration in rat. Type of test: functional. Particulars: po. The gist of the method:
(§4)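 Rats (80–90 g) dosed orally (arabic gum, 10 mL/kg) 1 or 5 h before norepinephrine 0.5 mg/kg iv, which kills unprotected rats within 30 min. ED50 is the dose protecting 50% of rats from lethality, by probit analysis.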

The test system of test [7] is Mus musculus. The experiment in a line: Inhibition against apomorphine-induced turning, after 1 hr of peroral administration in mouse. Type of test: functional. To be noted: po. The gist of the method: (§5)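 Mice were lesioned unilaterally with intranigrostriatal 6-hydroxydopamine (20 µg). At 7 days, strong contraversive turners 15 min after apomorphine 2 mg/kg ip were selected. A week later they were dosed orally and rechallenged. Fewer than six full rotations in 2 min counted as protection. ED50 is the dose protecting 50%.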

Test [8] concerns Mus musculus. The experiment in a line: Suppression of aggressive behavior, after 1 hour of peroral administration in mouse. Type of test: functional. To be noted: po. Summed up:
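Male mice made aggressive by isolation in individual black cages for about 1 month plus weekly testosterone cyclopentylpropionate 250 mg/kg sc; pairs preselected for attack on a nonisolated male within 15 min. Oral dosing (arabic gum, 10 mL/kg) 1 or 5 h before test, overnight fast. ED50 = dose suppressing aggression in 50% of animals, probit analysis.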

Test [9] deals with Mus musculus. Put plainly: Inhibitory activity against tremorine-induced salivation, after 1 hour of peroral administration in mouse at a dose of 60 mg/kg. Type of test: functional. To be noted: route oral. Summed up: as §2
In test [10] the test system is Mus musculus. The experiment in a line: Inhibitory activity against tremorine-induced salivation, after 5 hour of peroral administration in mouse at a dose of 60 mg/kg. To be noted: route oral. Type of test: functional. The gist of the method: as §2
Test [11] concerns Rattus norvegicus. Put plainly: Inhibitory activity against norepinephrine-induced lethality, after 5 hour of peroral administration in rat. The format is functional. To be noted: po. Summed up: as §4
Test [12] has as its system Mus musculus. The experiment in a line: Inhibitory activity against tremorine-induced salivation, after 5 hour of peroral administration in mouse. Particulars: po.
The subject of test [13] is Mus musculus. The experiment in a line: Effect on skeletal muscle tone, after 5 hour of peroral administration in mouse. The format is functional. Particulars: Muscle tissue, po. Summed up: as §3
The species named for test [14] is Rattus norvegicus. The experiment in a line: Binding affinity against rat striatal membranes using [3H]spiroperidol as the radioligand after 15 min of incubation at 37 °C.
Test [15] deals with Mus musculus. Put plainly: Lethal dose in mice by administered the compound intraperitoneally. Type of test: functional. Particulars: ip. Summed up: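 Acute toxicity tested in mice by the intraperitoneal route. LD50 is the dose killing 50% of treated mice, computed by Finney probit analysis; values are approximate.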
For test [16], the system named is Mus musculus. Put plainly: Anticonvulsant activity against pentylenetetrazole-induced convulsions, after 1 hour of peroral administration in mouse at a dose of 15 mg/kg. To be noted: route oral. Type of test: functional. Summed up:
(§6)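 Compounds were dosed as bases suspended in arabic gum at 10 mL/kg orally, after an overnight fast, with vehicle controls. Protection meant no bilateral forepaw clonic seizures or head twitches (tryptamine), or no tonic hind-limb extension (the other two). ED50 is the dose protecting 50%, by probit analysis.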

Test [17] concerns Mus musculus. Put plainly: Activity of inclined screen in mouse, after 5 hour of peroral administration in mouse. The format is functional. To be noted: po. The gist of the method: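 Male mice dosed orally (arabic gum suspension, 10 mL/kg, fasted overnight) 1 or 5 h before testing. Placed for 1 h on a wire screen bent at 60° to the horizontal. Ataxic or miorelaxed mice slide off. ED50 is the dose at which 50% of mice fall, by probit analysis. Ten animals per dose, with vehicle controls.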

For test [18], the system named is Mus musculus. The experiment in a line: Effect on skeletal muscle tone, after 1 hour of peroral administration in mouse. Type of test: functional. To be noted: Muscle tissue, po. The gist of the method: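 Male mice suspended by forepaws from a 1.8-mm wire stretched 15 cm above a plane. Trained normal mice touch the wire with a hind paw within 2 s (traction) and hang at least 1 min (suspension). Oral dosing 1 or 5 h before. ED50 is the dose making 50% of mice fall without traction and suspension.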

Test [19] concerns Mus musculus. The experiment in a line: Anticonvulsant activity against electroshock-induced convulsions, after 1 hour of peroral administration in mouse. Particulars: po. The format is functional. The gist of the method:
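Male mice given oral drug in arabic gum suspension (10 mL/kg) after overnight fast, then challenged by maximal electroshock. Protection means absence of tonic hind-limb extension. ED50 is the dose protecting 50% of mice, by probit analysis.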

Test [20] concerns Mus musculus. Put plainly: Inhibitory activity against tremorine-induced salivation, after 1 hour of peroral administration in mouse. To be noted: po. The format is functional. The gist of the method:
as §2

Test [21] relates to Mus musculus. Put plainly: Anticonvulsant activity against electroshock-induced convulsions, after 5 hours of peroral administration in mouse. To be noted: po. The format is functional. The gist of the method: as §6
The subject of test [22] is Mus musculus. Put plainly: Inhibition against apomorphine-induced turning, after 5 hour of peroral administration in mouse. The format is functional. To be noted: po. The gist of the method: as §5
The subject of test [23] is Mus musculus. Put plainly: Effect on skeletal muscle tone, after 1 hour of peroral administration in mouse at dose of 200 mg/kg. Type of test: functional. To be noted: Muscle tissue, route oral. Summed up: as §3
The next test relates to Canis familiaris. Put plainly: Antagonistic activity against apomorphine-induced emesis, after 1 hr of peroral administration in dogs. Type of test: functional. Particulars: Canis lupus familiaris, po. The gist of the method: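 Male and female dogs pretreated orally, then challenged with apomorphine 0.3 mg/kg sc. Complete protection from vomiting for 30 min after apomorphine is the criterion. ED50 is the dose protecting 50% of dogs, per Janssen's method.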

For the next test, the target named is Dopamine receptor. Put plainly: Binding affinity against rat striatal membranes using [3H]spiroperidol as the radioligand, after 15 min of incubation in vitro at 37 degree C. The arrangement: species or system Striatum, Membrane. The gist of the method: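 Crude rat striatal membranes were stored at –80 °C, then thawed and washed. They were incubated 15 min at 37 °C with drug (10⁻¹⁰ to 10⁻⁴ M), [3H]spiroperidol 0.5 nM, 1 μM pargyline and 0.1% ascorbic acid, then filtered, washed and counted. Nonspecific binding was defined with 1 μM haloperidol. IC50 was read from the displacement curve.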

For test [24], the system named is Mus musculus. The experiment in a line: Inhibitory activity against tremorine-induced salivation, after 5 hour of peroral administration in mouse at dose of 60 mg/kg. Particulars: route oral. The format is functional. Summed up:
as §2

The test system of test [25] is Rattus norvegicus. The experiment in a line: Antagonistic activity against apomorphine-induced stereotypy, after 1 hour of peroral administration in rats at a dose of 100 mg/kg. The format is functional. To be noted: route oral. The gist of the method: as §1

Consider `COc1ccccc1N1CCN(CCCC(=O)c2ccc(F)cc2)CC1` [FLUANISONE], for which the ED50 with Rattus norvegicus [1] is 18 mg/kg; with Rattus norvegicus [2], 63.2 mg/kg; in the test on Mus musculus [5] it was 50 mg/kg; in the test with Rattus norvegicus [6], 1.9 mg/kg; in the test with Mus musculus [7] it was 14.7 mg/kg; in the test on Mus musculus [8] it was 6.1 mg/kg. This molecule also had a median effective dose (ED50) in the test on Rattus norvegicus [11] of 5.6 mg/kg. The inhibition in vivo at 60 mg/kg in the test on Mus musculus [3], with Mus musculus [4], in the test on Mus musculus [9] and with Mus musculus [10] was 0% in each case.
Consider `CN(C)CCCN1c2ccccc2Sc2ccc(Cl)cc21` [CHLORPROMAZINE], for which the ED50 amounted to 10.3 mg/kg in the test on Mus musculus [5]; 4.4 mg/kg in the test with Mus musculus [7]; 2 mg/kg in the test on Mus musculus [12]; 7.5 mg/kg with Mus musculus [13]; 2.7 mg/kg in the test with Mus musculus [15]; 7 mg/kg in the test on Mus musculus [17]. In addition, the 50% effective dose (ED50) was 2.7 mg/kg with Mus musculus [18], 19.2 mg/kg in the test with Mus musculus [19], 2.5 mg/kg in the test with Mus musculus [20] and 10 mg/kg in the test with Mus musculus [21]. This molecule gave a concentration for half-maximal inhibition (IC50) in the test listed under Rattus norvegicus [14] of 180 nM. This molecule also displayed an inhibition in vivo at 15 mg/kg in the test with Mus musculus [16] of 0%.
On to `COc1ccccc1N1CCN(CCc2oc(=O)[nH]c2-c2ccc(F)cc2)CC1` [ZOLOPERONE], for which the 50% effective dose (ED50) amounted to 55.6 mg/kg in the test with Rattus norvegicus [1]; 10.4 mg/kg in the test on Rattus norvegicus [2]; 62.5 mg/kg in the test with Mus musculus [5]; 20 mg/kg with Mus musculus [22]; 3.2 mg/kg in the test on Rattus norvegicus [6]; 15.9 mg/kg in the test on Mus musculus [7]. In addition, the ED50 is 4.7 mg/kg in the test with Mus musculus [8], 0.7 mg/kg in the test on Canis familiaris, 75 mg/kg with Mus musculus [13] and 8.2 mg/kg in the test on Rattus norvegicus [11]. The inhibition in vivo at 200 mg/kg with Mus musculus [23] amounted to 0%. For the same molecule, the IC50 at Dopamine receptor came out at 250 nM. This molecule gave an inhibition in vivo at 60 mg/kg with Mus musculus [24] of 0%.
As for `O=c1[nH]c(-c2ccc(F)cc2)c(CCN2CCN(c3cc(Cl)cc(Cl)c3)CC2)o1` [LODIPERONE], the inhibition in vivo at 60 mg/kg in the test with Mus musculus [3], in the test with Mus musculus [4], with Mus musculus [9] and with Mus musculus [10] was 0% each time. Also, the 50% effective dose (ED50) with Mus musculus [5] was 200 mg/kg; in the test with Mus musculus [22] it was 1 mg/kg; in the test with Mus musculus [7] it was 0.84 mg/kg; in the test with Mus musculus [8] it was 23.8 mg/kg; in the test on Canis familiaris, 4 mg/kg. Testing at 100 mg/kg in the test on Rattus norvegicus [25] gave an inhibition in vivo of 0%. Also, the half-inhibitory concentration (IC50) at Dopamine receptor was found to be 68 nM.
As to `O=C(CCCN1CCC(O)(c2ccc(Cl)cc2)CC1)c1ccc(F)cc1` [HALOPERIDOL], the ED50 in the test with Mus musculus [5] was 15 mg/kg; with Mus musculus [7], 0.32 mg/kg; in the test on Mus musculus [12], 21.6 mg/kg; with Mus musculus [15] it was 0.23 mg/kg; in the test on Mus musculus [17] it was 6.5 mg/kg; in the test on Mus musculus [18], 17.1 mg/kg. The 50% effective dose (ED50) with Mus musculus [19] was 1.9 mg/kg; in the test with Mus musculus [20], 4 mg/kg; with Mus musculus [21], 0.38 mg/kg. In addition, the IC50 in the test filed under Rattus norvegicus [14] came to 10 nM.

As a reminder, the ED50 is the dose that gives a 50% effect, or the effect in half of the subjects. Low readings indicate an effect at a small dose, high ones a need for a large dose. A word on the inhibition in vivo: it is the drop in the measured response relative to a control, in per cent. In general, IC50 refers to the point on the concentration scale where inhibition reaches its midpoint. Read a high IC50 as weaker potency in that assay.
